# Where two headings read alike, the source gives them in different places.
# What was measured:
# [1] = system: gastric H+/K+ adenosine triphosphatase (ATPase); details: porcine gastric vessels, cited from earlier work
# intragastric pH = details: cited from earlier work
# CYP1A2 = details: cited from earlier work
# advanced RCC = type: in vivo, human; details: univariate Cox regression
# Procedure, shortened: (§1)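 PFS was defined as time on treatment until progression or death and analysed per tumour type, with GAS vs no GAS groups (PPI/H2A use on the days before first Cmin). Median PFS came from Kaplan-Meier with log rank test, and hazard ratios from univariate Cox regression; P<.05 was significant. Patients with GI abnormalities or on strong CYP3A4 inducers/inhibitors were excluded.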
# STS = type: in vivo, human; details: for median PFS: pazopanib 800 mg fasted cohort
# Procedure, shortened: as §1
# [2] = cited from earlier work
# [3] = cited from earlier work; remark: listed apart in the source
# [4] = first steady-state pazopanib trough concentration; type: in vivo, human
# Procedure, shortened: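 Observational study. Patients took the study drug 800 mg OD fasted or 600 mg OD with food and were advised to take a PPI/H2A 1 hour later; antacid users were counted as non-GAS. Only the first steady-state (>7 consecutive days) plasma trough was used, measured by validated HPLC-MS/MS.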
Compound,"inhibition of H+, K+ ATPase ([1]; at 45 minutes)",duration of pH elevation >4 (intragastric pH; pantoprazole 40 mg),effect on CYP1A2 (CYP1A2),"time to fully inhibit the H+, K+ ATPase [1]",duration of pH elevation >4 (intragastric pH; omeprazole 20 mg),"hazard ratio for PFS, with vs without GAS (advanced RCC)",median PFS (STS; with GAS),median PFS (STS; without GAS),"hazard ratio for progression or death, with vs without GAS (STS; univariate Cox regression)",solubility in aqueous solutions ([2]; above pH 4),solubility in aqueous solutions ([2]; pH 1),increase of exposure on intake with a high caloric meal [3],oral bioavailability [3],decrease of mean pazopanib Cmin levels ([3]; esomeprazole administered 12 hours after fasted intake of pazopanib),"percentage of patients with Cmin below the target threshold of 20.5 mg/L ([4]; pazopanib 600 mg taken with food, with GAS)","percentage of patients with Cmin below the target threshold of 20.5 mg/L ([4]; pazopanib 600 mg taken with food, without GAS)","percentage of patients with Cmin below the target threshold of 20.5 mg/L ([4]; pazopanib 800 mg taken fasted, with GAS)","percentage of patients with Cmin below the target threshold of 20.5 mg/L ([4]; pazopanib 800 mg taken fasted, without GAS)"
COc1ccnc(C[S+]([O-])c2nc3ccc(OC(F)F)cc3[nH]2)c1OC (stereo not shown) [pantoprazole],50%,41.94 % of the day,does not affect CYP1A2,–,–,–,–,–,–,–,–,–,–,–,–,–,–,–
COc1ccc2[nH]c([S+]([O-])Cc3ncc(C)c(OC)c3C)nc2c1 (stereo not shown) [omeprazole],–,–,dose‐dependent inducer of CYP1A2,30 min,49.16 % of the day,–,–,–,–,–,–,–,–,–,–,–,–,–
Cc1ccc(Nc2nccc(N(C)c3ccc4c(C)n(C)nc4c3)n2)cc1S(N)(=O)=O [pazopanib],–,–,–,–,–,1.13,17 weeks,32 weeks,3.89,practically insoluble,slightly soluble,~ 2 fold,approximately 21%,36%,26.9%,14%,33.3%,19.5%

# From PMC8048885 (International Journal of Cancer, 2021)
